Results of several laboratories.
Target: Death-associated protein kinase 1 (DAPK1, Homo sapiens, UniProt P53355)

SMILES	test	conditions	endpoint	result
COc1cc(/C=C/C(=O)CC(=O)/C=C/c2ccc(O)c(OC)c2)ccc1O	enzyme activity, inhibitor	1 µM	activity vs control	93%
CC(C)(C)c1nc2c(s1)c1nc(N)ncc1c1ccc(NS(=O)(=O)c3c(F)cccc3F)c(F)c12	enzyme activity, inhibitor, radiometric	1 µM	remaining activity	79%
COc1cc(Nc2cnc(C#N)c(O[C@H](C)CN(C)C)n2)ncc1-c1cnn(C)c1	enzyme activity, inhibitor, radiometric	10 µM	remaining activity	98%
CCN(CC)CCNC(=O)c1c(C)[nH]c(/C=C2\C(=O)Nc3ccc(F)cc32)c1C	cell-free assay	0.5 µM	remaining signal	66.9%
O=C(Nc1cnn(-c2csc(C(=O)NC3COC3)c2)c1)Nc1c(F)cccc1Cl	enzyme activity, inhibitor	5 µM	remaining activity	98.9%
CS(=O)(=O)NCC[C@H](NC(=O)c1cncc2c1cnn2-c1ccc(F)cc1)c1ccnc(S(C)(=O)=O)c1	cell-free assay, competition with immobilised ligand	1 µM	remaining binding	100%
Cc1ccc(NC(=O)c2ccc(C)c(C(F)(F)F)c2)cc1C#Cc1nn(C2CCC(O)CC2)c2ncnc(N)c12 (stereo not drawn)	cell-free assay	10 µM	remaining signal	97%
CN(C)c1ncnc(-c2ccc3nc(Nc4cc(CN5CCN(C(=O)CC(F)(F)F)CC5)ccn4)[nH]c3c2)c1Cl	cell-free assay, competition with immobilised ligand	1 µM	remaining binding	100%
FC(F)(F)Oc1cccc(-c2cnc3ccc(-c4ccncc4)nn23)c1	enzyme activity, inhibitor, radiometric	1 µM	activity vs control	101%
Cc1cnc(NC2CCOCC2)nc1-n1cnc(C(=O)NC(CN)c2cc(F)cc(Cl)c2)c1 (stereo not drawn)	enzyme activity, inhibitor, radiometric	1 µM	remaining activity	96%
Nc1nc(Nc2ccc(S(N)(=O)=O)cc2)nn1C(=O)c1c(F)cccc1F	cell-free assay	0.5 µM	remaining signal	93.8%
Cc1noc([C@H]2C[C@@H](c3ccc(C(F)(F)F)cc3)CN(C(=O)N3CCS(=O)(=O)C3)C2)n1	cell-free assay, competition with immobilised ligand	1 µM	remaining binding	100%
CC/C(=N\NC(=O)NCc1cccc(O)c1)c1ccc(O)c(C)c1O	enzyme activity, inhibitor	0.1 µM	inhibition	-1.6%
FC(F)c1nc2ccccc2n1-c1nc(N2CCOCC2)nc(N2CCOCC2)n1	enzyme activity, inhibitor	10 µM	remaining activity	75%
Cc1cc(NC(=O)c2cccc3cc(-c4cccc5[nH]nc(N)c45)ccc23)ccc1F	enzyme activity, inhibitor	0.1 µM	activity vs control	88%
CC(=O)Nc1c(C(C)=O)c(=O)n(C)c2nc(-c3ccc(Cl)cc3Cl)c(-c3ccc(Cl)cc3)cc12	cell-free assay, competition with immobilised ligand	1 µM	remaining binding	100%
Cc1ccc(Nc2nccc(N(C)c3ccc4c(C)n(C)nc4c3)n2)cc1S(N)(=O)=O	enzyme activity, inhibitor	0.3 µM	inhibition	16%
C[S+]([O-])c1ccc(-c2nc(-c3ccncc3)c(-c3ccc(F)cc3)[nH]2)cc1 (stereo not drawn)	cell-free assay	0.5 µM	remaining signal	90.3%
CNC(=O)c1cc(Oc2ccc(NC(=O)Nc3ccc(Cl)c(C(F)(F)F)c3)cc2)ccn1	enzyme activity, inhibitor	0.3 µM	inhibition	16%
CS(=O)(=O)N1CCCC(NC(=O)[C@H](CCC2CCCCC2)NC(=O)c2ccc(CNc3ncnc4c3nnn4-c3ccccc3)cc2)C1 (stereo partly drawn)	cell-free assay, competition with immobilised ligand	0.1 µM	remaining binding	92%
CN(C)C1CCN(CC#Cc2nn(C3CCCC3)c3nc(NCc4ccccc4)ncc23)C1 (stereo not drawn)	enzyme activity, inhibitor, FRET	0.1 µM	inhibition	1%
CCCCN(CCCC)C(=O)CN1C[C@@H](c2cc(OC)c3c(c2)OCO3)[C@H](C(=O)O)[C@H]1CC(C)(C)CCC	cell-free assay, competition with immobilised ligand	1 µM	remaining binding	82.8%
CN1CC(Oc2cnc(C#N)cc2-c2ccn3nc(NC(=O)C4CC4)cc3c2)C1	enzyme activity, inhibitor	1 µM	inhibition	1%
CCC(=O)N[C@H]1CC[C@@H](C(=O)N(C)c2ccc(-c3nc4ccccc4o3)cc2)C1	cell-free assay, competition with immobilised ligand	1 µM	remaining binding	96%
Oc1cccc(-c2nc(N3CCOCC3)c3oc4ncccc4c3n2)c1	enzyme activity, inhibitor	10 µM	remaining activity	30%
C[C@@]1(Cc2ccc(C#N)cc2)C(=O)N(c2cc(Cl)cc(Cl)c2)c2ncc(C(=O)NC3(c4nc(C5CCC5)no4)CC3)n21	cell-free assay, competition with immobilised ligand	1 µM	remaining binding	100%
O=C1NC(=O)c2cc(Nc3ccc(F)cc3)c(Nc3ccc(F)cc3)cc21	cell-free assay	0.5 µM	remaining signal	81.3%
